Measurements reported in ChEMBL document CHEMBL1139285, “TRAIL-enhancing activity of Erythrinan alkaloids from Erythrina velutina” (Bioorg Med Chem Lett, 2009).
In brackets after ≈: the same amount, converted by molar mass.

Legend:
Jurkat [1] = experiment: Cytotoxicity against human Jurkat cells in presence and relative to TRAIL; assay type: functional, cell-based
Summary of the method: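 Jurkat cell proliferation test run with each isolate in combination with TRAIL, to measure enhancement of TRAIL cytotoxicity; values expressed relative to the cell proliferation rate at 0.125.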

Jurkat [2] = experiment: Growth inhibition of human Jurkat cells; assay type: functional, cell-based
Jurkat [3] = experiment: Cytotoxicity against human Jurkat cells in presence and relative to TRAIL at 50 ug/mL; assay type: functional
Summary of the method: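 Proliferation assay in Jurkat cells exposed to each isolated alkaloid together with TRAIL. Results are expressed relative to the cell proliferation rate at […].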

Jurkat [4] = experiment: Growth inhibition of human Jurkat cells at 50 ug/mL; assay type: functional

| Structure (SMILES) | IC50 (Jurkat [1]) [µg/mL] | IC50 (Jurkat [2]) [µg/mL] | inhibition at 50 µg/mL (Jurkat [3]) [%] | inhibition at 50 µg/mL (Jurkat [4]) [%] |
| --- | --- | --- | --- | --- |
| COc1cc2c(cc1O)CC[N+]1([O-])CC=C3C=C[C@H](OC)C[C@]321 (stereo not given in full) | > 50 | > 50 | 18.9 | 2.4 |
| COC(=O)c1cc2c(cn1)CCN1CC=C3C=C[C@H](OC)C[C@]321 [ERYMELANTHINE] | > 50 | > 50 | 24.2 | 1.1 |
| O=c1cc(-c2ccc(O)cc2)oc2cc(O)cc(O)c12 [APIGENIN] | 6.7 (≈ 24.8 µM) | 30 (≈ 111 µM) |  |  |
| CO[C@H]1C=CC2=CC(=O)N3CCc4cc5c(cc4[C@]23C1)OCO5 | 22 (≈ 70.7 µM) | > 50 |  | 37 |
| CC[C@]1(O)C[C@H]2CN(CCc3c([nH]c4ccccc34)[C@@](C(=O)OC)(c3cc4c(cc3OC)N(C=O)[C@H]3[C@@](O)(C(=O)OC)[C@H](OC(C)=O)[C@]5(CC)C=CCN6CC[C@]43[C@@H]65)C2)C1 [VINCRISTINE] |  | 0.0031 (≈ 0.00376 µM) |  |  |
| COc1cc2c(cc1OC)[C@]13C[C@@H](OC)C=CC1=CCN3CC2 [ERYSOTRINE] | 7.2 (≈ 23 µM) | > 50 |  | 45 |
| COc1cc2c(cc1O)[C@]13C[C@@H](OC)C=CC1=CCN3CC2 [ERYSOVINE] | 14.2 (≈ 47.4 µM) | 24 (≈ 80.2 µM) |  |  |
| COc1cc2c(cc1O)CCN1CC=C3C=C[C@H](OC)C[C@]321 [ERYSODINE] | 4.9 (≈ 16.4 µM) | 10.8 (≈ 36.1 µM) |  |  |
| C[N+](C)(C)[C@H](Cc1c[nH]c2ccccc12)C(=O)[O-] [HYPAPHORINE] | > 50 | > 50 | 20 | 5.8 |
| COc1cc2c(cc1O[C@@H]1O[C@H](CO)[C@@H](O)[C@H](O)[C@H]1O)CCN1CC=C3C=C[C@H](OC)C[C@]321 [GRYCOERYSODINE] | 44 (≈ 95.3 µM) | > 50 |  | 4.7 |
| CO[C@H]1C=CC2=CCN3CCc4cc5c(cc4[C@]23C1)OCO5 [ERYTHRALINE] | 5 (≈ 16.8 µM) | 23 (≈ 77.3 µM) |  |  |
